An excerpt weighted towards active compounds, which were near 2.3% of everything screened.
DDE Tn7 FP inh = DD(E)-Tn7 binding inhibition, primary FP screen. P02675. FP displacement of FITC-Tn7 peptide from fibrin DD(E); 0% = median of compound wells per plate. inhibition, % at 8.3 µM. hit rate 0.13% among 370,000;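 active means inhibition above the mean of compounds falling within the control limits plus 3 SD of them, cut at about 14% in these data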;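 further: 0% = plate median of compound wells and 100% = 10 µM Aha-Tn7 peptide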
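Assay system: Human clot-derived fibrin DD(E) complex | Buffer or medium: Tris/NaCl/CaCl2 buffer, pH 7.8 | Repeats: One replicate per compound | Benchmarks: Aha-Tn7 high control | Measure: % inhibition scaled between sample-field median and high-control FP | Schedule: 10 min plus 3 h, room temperature | Signal: Fluorescence polarization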
PLC-gamma1 inh = inhibitors of human phospholipase C gamma1; purified PLC-gamma1, fluorogenic substrate, fluorescence; inhibition, % at 12.2 µM; hit rate 0.84% among 370,000; in the data active means inhibition above about 9.5%
DDE Tn6 FP inh = inhibitors of Tn6 peptide binding to human fibrin DD(E) | P02675 | Fibrin DD(E) TRITC-Tn6 fluorescence polarization displacement | inhibition, % at 8.3 µM | hit rate 0.21% among 370,000;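 active means inhibition above a per-campaign cutoff: mean of compounds within control limits plus 3 SD, cut at about 15% in these data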;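 further: 0% = median of all compound wells on the plate and 100% = blocking peptide control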
ADAM10 inh = inhibits human ADAM10 | O14672 | recombinant ADAM10, EDANS/DABCYL FRET peptide cleavage, 3 h | inhibition, % at 7 µM | hit rate 0.62% among 370,000 | AID 720582;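 active means inhibition above a per-campaign cutoff equal to the mean of compounds falling between control-based bounds plus 3 SD, cut at about 20% in these data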;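 further: 0% = DMSO wells while the 100% control is not disclosed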
ADAM17 inh = inhibitors of human ADAM17. recombinant ADAM17, EDANS/DABCYL FRET peptide cleavage. inhibition, % at 6.95 µM. P78536. hit rate 0.83% among 370,000;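 active means inhibition above the mean of compounds lying between control limits plus 3 SD, set per campaign, cut at about 8.5% in these data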;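 further: 0% = DMSO-only wells as the low control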
PLCb3 inh = inhibitors of human phospholipase C beta3; Q01970; Purified PLC-beta3, fluorogenic substrate, fluorescence; inhibition, % at 12.2 µM; hit rate 0.18% among 370,000; AID 720704; in the data active means inhibition above about 11%;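 further: 0% = median of compound wells on plate and 100% = full blocker control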
ADAM10 confirm = confirmation of inhibitors of human ADAM10; hit rate 1% among 2,100; AID 743208; shares compounds with ADAM10 inh; inhibition, % at 6.95 µM; ADAM10 QFRET peptide cleavage, EDANS fluorescence;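 active means inhibition above about 20% chosen separately for each screening run, limit read from the data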;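 further: 0% = DMSO wells and 100% = marimastat wells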
ADAM17 counter = counter-screen for ADAM10 exosite inhibitors: inhibitors of human ADAM17. shares compounds with ADAM10 inh. hit rate 0.5% among 2,100. AID 743214. ADAM17 QFRET peptide cleavage, EDANS fluorescence. inhibition, % at 6.95 µM;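 active means mean triplicate inhibition above the solvent-only control wells' mean plus 3 SD, cut at about 12% in these data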;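 further: 0% = DMSO wells and 100% = marimastat wells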
ADAM10 ctr = inhibits human ADAM10 in ADAM17 exosite counter-screen. shares compounds with ADAM17 inh. recombinant ADAM10, EDANS/DABCYL FRET peptide cleavage, 3 h. inhibition, % at 6.95 µM. hit rate 47% among 2,900;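 active means mean inhibition over the triplicate runs exceeds the activity threshold set in the earlier primary screen, cut at about 20% in these data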;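 further: 0% = DMSO wells and 100% = marimastat wells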
ADAM17 confirm = confirmation of inhibitors of human ADAM17; inhibition, % at 6.95 µM; AID 743257; hit rate 65% among 2,900; shares compounds with ADAM17 inh; recombinant ADAM17, EDANS/DABCYL QFRET peptide cleavage;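 active means mean inhibition across replicates above the hit cutoff set in the primary screen, cut at about 8.5% in these data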;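 further: 0% = DMSO wells and 100% = marimastat wells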
* hit, by the source's call.

Screening Cc1cccc(Oc2cc(NC(=O)c3ccccc3)cc([N+](=O)[O-])c2)c1 returned DDE Tn7 FP inh 0, PLC-gamma1 inh 3, DDE Tn6 FP inh -1, ADAM10 inh 22*, ADAM17 inh 9.0*, PLCb3 inh -1, ADAM10 confirm 7, ADAM17 counter 2, ADAM10 ctr 17 and ADAM17 confirm 12*.
Screening Cc1ccc(N(C(C)C(=O)Nc2cc(Cl)ccc2Oc2ccccc2)S(C)(=O)=O)cc1 (centres undefined) returned DDE Tn7 FP inh -6, PLC-gamma1 inh 2, DDE Tn6 FP inh -5, ADAM10 inh 22*, ADAM17 inh 8, PLCb3 inh 4, ADAM10 confirm 7 and ADAM17 counter 2.
`C/C(=N\N=C(/N)SC1CC(=O)N(c2ccccc2)C1=O)c1cccs1` (centres undefined) gave DDE Tn7 FP inh 2, PLC-gamma1 inh 3, DDE Tn6 FP inh -9, ADAM10 inh 22*, ADAM17 inh 8.6*, PLCb3 inh 9, ADAM10 confirm 2, ADAM17 counter 0, ADAM10 ctr 15 and ADAM17 confirm 12*.
CCCCCCn1c(=O)n2n(c1=O)[C@@H]1CN(S(=O)(=O)c3ccc(C)cc3)C[C@]1(O)[C@@H](OC(=O)NCc1ccccc1F)C2 was read as DDE Tn7 FP inh -2, PLC-gamma1 inh 3, DDE Tn6 FP inh -8, ADAM10 inh 8, ADAM17 inh 5 and PLCb3 inh 5.
`COC(=O)C1CN(Cc2cn(Cc3ccccc3)nn2)CCS(=O)(=O)N1Cc1ccc(Cl)cc1` (centres undefined) gave DDE Tn7 FP inh -7, PLC-gamma1 inh 0, DDE Tn6 FP inh 2, ADAM10 inh 1, ADAM17 inh 0 and PLCb3 inh 0.
Screening CCOC(=O)c1c(C)[nH]c(C(=O)C(C)OC(=O)c2cccc(OCc3c(C)noc3C)c2)c1C (centres undefined) returned DDE Tn7 FP inh 3, PLC-gamma1 inh 3, DDE Tn6 FP inh -1, ADAM10 inh 30*, ADAM17 inh 13*, PLCb3 inh 3, ADAM10 confirm 6, ADAM17 counter 2, ADAM10 ctr 47* and ADAM17 confirm 23*.
`COc1ccc(S[C@]2(C(=O)NC3CC3)CC(=O)N[C@@H]2c2ccc(OC)cc2)cc1` gave DDE Tn7 FP inh 1, PLC-gamma1 inh 0, DDE Tn6 FP inh 4, ADAM10 inh -10, ADAM17 inh -3 and PLCb3 inh -2.
Screening CCOC(=O)C(NC(=O)c1ccc(OC)cc1)(N1CCOCC1)C(F)(F)F (centres undefined) returned DDE Tn7 FP inh -7, PLC-gamma1 inh 5, DDE Tn6 FP inh 6, ADAM10 inh 5, ADAM17 inh 3 and PLCb3 inh 5.
`CC(C)CCNC(=O)NC(=O)CSc1nnc(COc2ccccc2Cl)o1` gave DDE Tn7 FP inh -6, PLC-gamma1 inh 7, DDE Tn6 FP inh 0, ADAM10 inh 23*, ADAM17 inh 9.8*, PLCb3 inh 2, ADAM10 confirm 3, ADAM17 counter 0, ADAM10 ctr 6 and ADAM17 confirm 6.
For COc1cccc(C=NN(C)c2c([N+](=O)[O-])cc(C(F)(F)F)cc2[N+](=O)[O-])c1O the results were DDE Tn7 FP inh -3, PLC-gamma1 inh 2, DDE Tn6 FP inh 5, ADAM10 inh 24*, ADAM17 inh 12*, PLCb3 inh 2, ADAM10 confirm 3, ADAM17 counter 2, ADAM10 ctr 27* and ADAM17 confirm 16*.
`CCCCC[C@H](C)N1C[C@@H](COCc2ccccc2)Oc2cc(N3CCC[C@H]3C(N)=O)ccc2S1(=O)=O` gave DDE Tn7 FP inh 2, PLC-gamma1 inh 1, DDE Tn6 FP inh 2, ADAM10 inh 22*, ADAM17 inh 11*, PLCb3 inh -6, ADAM10 confirm 10, ADAM17 counter 2, ADAM10 ctr 39* and ADAM17 confirm 23*.
Screening CCO[C@@H]1OC(C(=O)N2CCCCCCC2)=C[C@H](c2ccc(C(F)(F)F)cc2)[C@H]1CCCO returned DDE Tn7 FP inh 2, PLC-gamma1 inh 7, DDE Tn6 FP inh 0, ADAM10 inh 8, ADAM17 inh 3 and PLCb3 inh 4.
CN(C)c1ccc(C(CNS(=O)(=O)c2ccc(F)c(F)c2)c2c[nH]c3ccccc23)cc1 (centres undefined) was read as DDE Tn7 FP inh 0, PLC-gamma1 inh 0, DDE Tn6 FP inh -2, ADAM10 inh 40*, ADAM17 inh 14*, PLCb3 inh -25, ADAM10 confirm 13, ADAM17 counter 4, ADAM10 ctr 55* and ADAM17 confirm 31*.
Cc1ccccc1N=C(NOCc1ccc(Cl)cc1Cl)c1nonc1N was read as DDE Tn7 FP inh 0, PLC-gamma1 inh 2, DDE Tn6 FP inh 3, ADAM10 inh 20*, ADAM17 inh 9.6*, PLCb3 inh -2, ADAM10 confirm 14, ADAM17 counter 3, ADAM10 ctr 33* and ADAM17 confirm 24*.
`CCN(CC)c1ccc(NC(=O)CSc2nnc(-c3ccc(Cl)cc3)n2Cc2ccco2)cc1` gave DDE Tn7 FP inh 1, PLC-gamma1 inh -1, DDE Tn6 FP inh 1, ADAM10 inh 6, ADAM17 inh 4 and PLCb3 inh 3.
`O=C(/C=C/c1ccc([N+](=O)[O-])cc1)c1ccccc(=O)c1O` gave DDE Tn7 FP inh 5, PLC-gamma1 inh 4, DDE Tn6 FP inh 0, ADAM10 inh 25*, ADAM17 inh 12*, PLCb3 inh 3, ADAM10 confirm 13, ADAM17 counter 4, ADAM10 ctr 32* and ADAM17 confirm 33*.
Screening COc1ccc(-n2c(SCC(=O)Nc3ccccc3-c3ccccc3)nnc2-c2ccco2)cc1 returned DDE Tn7 FP inh 2, PLC-gamma1 inh 2, DDE Tn6 FP inh -7, ADAM10 inh -2, ADAM17 inh 5 and PLCb3 inh 1.
`COc1ccc(Br)c(C(=O)Nc2nc3ccccc3[nH]2)c1` gave DDE Tn7 FP inh -10, PLC-gamma1 inh 6, DDE Tn6 FP inh 3, ADAM10 inh 5, ADAM17 inh 3 and PLCb3 inh -2.
Screening O=C(NC1CCCCN(Cc2cccc(F)c2)C1=O)c1cccc(F)c1 (centres undefined) returned DDE Tn7 FP inh 8, PLC-gamma1 inh -1, DDE Tn6 FP inh -5, ADAM10 inh -4, ADAM17 inh -6 and PLCb3 inh 0.
